Reference: ChEMBL document CHEMBL3244169, “(1-(3-(Phenothiazin-10-yl)propyl)-4-piperidinyl)phenylmethanones, a novel class of long-acting neuroleptic agents” (J Med Chem, 1978)
The source made the active and inactive calls. No cut-off for these calls is given here.

Assays:
Mus musculus [1] = test: Toxicity in ICR-DUB mouse assessed as reduction in food intake at 60 mg/kg, ip; format: organism-based; set-up: dose 60 mg/kg, route intraperitoneal; details: in vivo
Mus musculus [2] = test: Neuroleptic activity in mouse assessed as suppression of conditioned avoidance behavior by measuring mean correct responses level at 10 mg/kg, ip administered 8 hrs prior to electric shock challenge; format: functional; details: route intraperitoneal
Method in brief: (§1)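 After 20 s a solenoid pushed each mouse back onto the grid, leaving 5 s to return and avoid the next shock. Trained mice reaching 90–100% correct avoidance (3–5 per group) received 10 mg/kg ip. Twenty trials were run before dosing and at intervals after. Percent correct avoidance per animal was averaged per group.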

Mus musculus [3] = test: Neuroleptic activity in mouse assessed as suppression of conditioned avoidance behavior by measuring mean correct responses level at 10 mg/kg, ip administered 2 hrs prior to electric shock challenge; format: functional; details: route intraperitoneal; method in brief: as §1
Mus musculus [4] = test: Neuroleptic activity in ip dosed ICR-DUB mouse assessed as survival administered 3 days prior to d-amphetamine challenge measured after 24 hrs; format: functional
Mus musculus [5] = test: Neuroleptic activity in mouse assessed as suppression of conditioned avoidance behavior by measuring mean correct responses level at 10 mg/kg, ip administered 1 day prior to electric shock challenge; format: functional; details: route intraperitoneal; method in brief: as §1
Mus musculus [6] = test: Neuroleptic activity in mouse assessed as suppression of conditioned avoidance behavior by measuring mean correct responses level at 10 mg/kg, ip administered 4 hrs prior to electric shock challenge; format: functional; details: route intraperitoneal; method in brief: as §1
Mus musculus [7] = test: Toxicity in ICR-DUB mouse assessed as grooming of coat at 60 mg/kg, ip; format: organism-based; set-up: dose 60 mg/kg, route intraperitoneal; details: in vivo
Mus musculus [8] = test: Neuroleptic activity in ip dosed ICR-DUB mouse assessed as survival administered 2 days prior to d-amphetamine challenge measured after 24 hrs; format: functional
Mus musculus [9] = test: Neuroleptic activity in ip dosed ICR-DUB mouse assessed as survival administered 7 days prior to d-amphetamine challenge measured after 24 hrs; format: functional
Mus musculus [10] = test: Neuroleptic activity in ip dosed ICR-DUB mouse assessed as survival administered 4 days prior to d-amphetamine challenge measured after 24 hrs; format: functional
Mus musculus [11] = test: Neuroleptic activity in ip dosed ICR-DUB mouse assessed as survival administered 1 hr prior to d-amphetamine challenge measured after 24 hrs; format: functional
Mus musculus [12] = test: Neuroleptic activity in ip dosed ICR-DUB mouse assessed as survival administered 5 days prior to d-amphetamine challenge measured after 24 hrs; format: functional
Mus musculus [13] = test: Neuroleptic activity in ip dosed ICR-DUB mouse assessed as survival administered 16 hrs prior to d-amphetamine challenge measured after 24 hrs; format: functional
Mus musculus [14] = test: Toxicity in ICR-DUB mouse assessed as depression at 60 mg/kg, ip measured for 5 days; format: organism-based; set-up: dose 60 mg/kg, route intraperitoneal; details: in vivo, 120 h
Mus musculus [15] = test: Neuroleptic activity in mouse assessed as suppression of conditioned avoidance behavior by measuring mean correct responses level at 10 mg/kg, ip administered immediately prior to electric shock challenge; format: functional; details: route intraperitoneal; method in brief: as §1
Mus musculus [16] = test: Neuroleptic activity in mouse assessed as suppression of conditioned avoidance behavior by measuring mean correct responses level at 10 mg/kg, ip administered 1 hr prior to electric shock challenge; format: functional; details: route intraperitoneal; method in brief: as §1
Mus musculus [17] = test: Neuroleptic activity in mouse assessed as suppression of conditioned avoidance behavior by measuring mean correct responses level at 10 mg/kg, ip administered 2 days prior to electric shock challenge; format: functional; details: route intraperitoneal; method in brief: as §1
Mus musculus [18] = test: Neuroleptic activity in ip dosed ICR-DUB mouse assessed as survival administered 4 hrs prior to d-amphetamine challenge measured after 24 hrs; format: functional
Mus musculus [19] = test: Neuroleptic activity in mouse assessed as suppression of conditioned avoidance behavior by measuring mean correct responses level at 20 mg/kg, ip administered 7 days prior to electric shock challenge; format: functional, organism-based; set-up: dose 20 mg/kg
Mus musculus [20] = test: Toxicity in ICR-DUB mouse assessed as grooming at 50 mg/kg, ip; format: organism-based; set-up: dose 50 mg/kg, route intraperitoneal; details: in vivo
Mus musculus [21] = test: Toxicity in ICR-DUB mouse assessed as grooming at 50 mg/kg, ip measured during first 24 hrs; format: organism-based; set-up: dose 50 mg/kg, route intraperitoneal; details: in vivo
Mus musculus [22] = test: Neuroleptic activity in ip dosed ICR-DUB mouse assessed as survival administered 6 days prior to d-amphetamine challenge measured after 24 hrs; format: functional
Mus musculus [23] = test: Neuroleptic activity in mouse assessed as suppression of conditioned avoidance behavior by measuring mean correct responses level at 10 mg/kg, ip administered 3 days prior to electric shock challenge; format: functional; details: route intraperitoneal; method in brief: as §1
Mus musculus [24] = test: Neuroleptic activity in mouse assessed as suppression of conditioned avoidance behavior by measuring mean correct responses level at 10 mg/kg, ip administered 4 days prior to electric shock challenge; format: functional; details: route intraperitoneal; method in brief: as §1
Mus musculus [25] = test: Toxicity in ICR-DUB mouse assessed as mild sedation at 50 mg/kg, ip measured for 6 days; format: organism-based; set-up: dose 50 mg/kg, route intraperitoneal; details: in vivo, 144 h
Mus musculus [26] = test: Toxicity in ICR-DUB mouse assessed as CNS depression at 50 mg/kg, ip measured for 24 hrs; format: organism-based; set-up: dose 50 mg/kg, route intraperitoneal; details: in vivo
Mus musculus [27] = test: Toxicity in ICR-DUB mouse assessed as body weight loss at 50 mg/kg, ip; format: organism-based; set-up: dose 50 mg/kg, route intraperitoneal; details: in vivo

SMILES	Activity (Mus musculus [2])	Activity (Mus musculus [3])	ED50 (Mus musculus [4])	Activity (Mus musculus [5])	Activity (Mus musculus [6])	ED50 (Mus musculus [8])	ED50 (Mus musculus [9])	ED50 (Mus musculus [10])	ED50 (Mus musculus [11])	ED50 (Mus musculus [12])	ED50 (Mus musculus [13])	Activity (Mus musculus [15])	Activity (Mus musculus [16])	Activity (Mus musculus [17])	ED50 (Mus musculus [18])	further results
O=C(O)/C=C/C(=O)O.O=C(c1ccc(F)cc1)C1CCN(CCCN2c3ccccc3Sc3ccc(Cl)cc32)CC1	40%	38%	8.8 mg/kg	57%	32%	4.6 mg/kg	inactive	20.9 mg/kg	0.17 mg/kg	> 60 mg/kg	0.72 mg/kg	96%	80%	95%	0.53 mg/kg	Activity (Mus musculus [1]): Toxic; Activity (Mus musculus [7]): Toxic; Activity (Mus musculus [14]): Toxic
OC1(c2ccc(Cl)c(C(F)(F)F)c2)CCN(CCCC(c2ccc(F)cc2)c2ccc(F)cc2)CC1 [PENFLURIDOL]	–	–	17 mg/kg	–	–	3 mg/kg	–	47.5 mg/kg	1.28 mg/kg	Active	1.52 mg/kg	–	–	–	1.82 mg/kg	Activity (Mus musculus [19]): Active
O=C(CCCN1CCC(O)(c2ccc(Cl)cc2)CC1)c1ccc(F)cc1 [HALOPERIDOL]	–	–	Active	–	–	16 mg/kg	–	–	0.09 mg/kg	–	0.58 mg/kg	–	–	–	–	–
O=C(O)/C=C/C(=O)O.O=C(c1ccc(F)cc1)C1CCN(CCCN2c3ccccc3Sc3ccc(C(F)(F)F)cc32)CC1 [DUOPERONE FUMARATE]	45%	88%	15.2 mg/kg	58%	80%	4.7 mg/kg	45.5 mg/kg	27 mg/kg	–	28.4 mg/kg	–	92%	98%	58%	–	Activity (Mus musculus [20]): Non-toxic; Activity (Mus musculus [21]): Toxic; ED50 (Mus musculus [22]): 26.5 mg/kg; Activity (Mus musculus [23]): 58%; Activity (Mus musculus [24]): 95%; Activity (Mus musculus [25]): Toxic; Activity (Mus musculus [26]): Toxic; Activity (Mus musculus [27]): Non-toxic
O=C(c1ccc(Cl)c(Cl)c1)C1CCN(CCCN2c3ccccc3Sc3ccc(Cl)cc32)CC1	95%	97%	–	93%	92%	–	inactive	–	> 16 mg/kg	–	–	97%	97%	–	–	–
CN(C)CCCN1c2ccccc2Sc2ccc(Cl)cc21 [CHLORPROMAZINE]	72%	28%	Active	88%	37%	> 32 mg/kg	–	–	0.28 mg/kg	–	3.65 mg/kg	96%	42%	95%	–	–
O.O=C(O)/C=C/C(=O)O.O=C(c1ccc(F)cc1)C1CCN(CCCN2c3ccccc3Sc3ccccc32)CC1	93%	70%	> 50 mg/kg	87%	75%	12.1 mg/kg	inactive	–	0.94 mg/kg	–	1.27 mg/kg	97%	63%	98%	0.35 mg/kg	–
CC(=O)c1ccc2c(c1)N(CCCN1CCC(C(=O)c3ccc(F)cc3)CC1)c1ccccc1S2.O.O=C(O)/C=C/C(=O)O	55%	61%	17.5 mg/kg	55%	43%	22.5 mg/kg	inactive	> 64 mg/kg	–	60 mg/kg	–	95%	73%	95%	–	Activity (Mus musculus [23]): 100%
